S1P3 ag: agonists of human S1P3 receptor | Q99500 | S1P3 NFAT-BLA reporter cells, agonism, FRET ratio; relative to 1 µM S1P, basal subtracted | activation, % at 4.5 µM | 60,000 compounds, 0.1% hits | AID 373;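 active = activation above the screen-wide mean plus 3 SD, cut at about 4.5% in these data, passing the limit was not always enough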
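Assay system: CHO cells stably expressing human S1P3, Gα16 and NFAT-β-lactamase reporter. Timing: overnight plating, 4 h compound 37 °C, 2 h substrate RT. Signal: β-lactamase FRET emission ratio 460/535 nm. Measure: percent activation versus median 1 µM S1P response, basal-subtracted, per plate. Repeats: primary screen single test, confirmation screen in triplicate.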
HTR1A agonist: 5-HT1a (human) receptor agonism; activation, % at 10 µM; CHO 5-HT1a Ga15 NFAT-bla reporter, FRET ratio; 0% basal, 100% maximal reference agonist; P08908; 65,000 compounds, 0.56% hits;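 active = activation above the screen-wide mean activation plus 3 SD, cut at about 19% in these data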
S1P1 ag pot: agonists and agonism potentiators of human S1P1 receptor. P21453. S1P1 CRE-bla cells, forskolin, beta-lactamase FRET, potentiator mode; S1P1 agonist co-added at EC20, 2 nM; 100% = saturating reference agonist, 0% = basal. activation, % at 9.5 µM. 56,000 compounds, 0.57% hits. AID 449;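 active = activation above a cutoff set at the mean activation of all tested compounds plus 3 SD, cut at about 54% in these data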;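 note: forskolin at 4 µM as EC80 and the EC20 agonist is SEW2871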
HTR1E antagonist: antagonists of human 5-HT1E serotonin receptor | P28566 | CHO 5-HT1E Ga15 NFAT-bla reporter, FRET, antagonist | inhibition, % at 6 µM | 65,000 compounds, 0.99% hits | AID 571;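 active = inhibition above a set limit, the mean inhibition across every tested compound plus 3 SD, cut at about 29% in these data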;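 note: signal is the 460 over 535 nm emission ratio of beta-lactamase substrate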
Target sequence (P28566 whole entry, looked up): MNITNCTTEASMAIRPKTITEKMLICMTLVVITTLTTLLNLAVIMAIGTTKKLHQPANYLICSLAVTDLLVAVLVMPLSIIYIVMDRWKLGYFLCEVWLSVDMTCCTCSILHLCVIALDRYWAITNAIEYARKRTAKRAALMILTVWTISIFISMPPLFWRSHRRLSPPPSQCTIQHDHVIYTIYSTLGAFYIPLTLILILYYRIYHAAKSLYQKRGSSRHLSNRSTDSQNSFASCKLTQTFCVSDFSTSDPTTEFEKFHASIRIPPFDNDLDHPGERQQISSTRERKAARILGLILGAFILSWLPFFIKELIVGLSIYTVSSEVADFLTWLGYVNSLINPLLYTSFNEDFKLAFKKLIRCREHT
5-HT1A blocker: blocks the human serotonin 5-HT1a receptor; P08908; CHO 5-HT1a Ga15 NFAT-bla reporter, antagonist mode; inhibition, % at 10 µM; 62,000 compounds, 0.68% hits;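 active = inhibition above the mean of all tested compounds plus 3 SD, cut at about 43% in these data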;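 note: receptor stimulated by 5-CT agonist at 100 nM near EC80; beta-lactamase reporter measured by ratiometric fluorescence of a cleavable substrate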
HTR1E agonist: activates the human 5-HT1E serotonin receptor | activation, % at 6 µM | 65,000 compounds, 0.69% hits | CHO 5-HT1E Ga15 NFAT-bla reporter, FRET; 0% DMSO wells, 100% control agonist wells | P28566;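 active = activation above a set limit, the screen-wide mean activation plus 3 SD, cut at about 8.5% in these data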
Of the large screens only hits and unclear results are named; the others gave an inactive call. Only some compounds are listed: those with a hit (about 2.9% of all), similar ones and a draw of the others.

CCCC(=O)Nc1cccc(NC(=O)c2ccc3c(c2)OCO3)c1	HTR1E agonist 14
CCOc1ccc(-c2nnc(-c3ccco3)o2)cc1OCC	S1P1 ag pot 99
COc1ccc(NC(=O)CSc2nnc(CNc3ccc(F)cc3)o2)c(OC)c1	none
Cc1cc2nsnc2c(S(=O)(=O)NCC(=O)O)c1C	none
COc1ccc(C2N(c3cc(Cl)ccc3OC)C(=O)C3CCCN32)cc1OC (configuration not stated)	none
Clc1ccccc1C1=Nn2c(nnc2-c2ccncc2)SC1	S1P1 ag pot 75
CCN(CC)CCCNC(=O)N[C@@H](Cc1ccccc1)C(=O)O	none
Cc1cccc(NC(=O)C2CCCN(c3nc(C)cc(C)n3)C2)c1 (configuration not stated)	HTR1E agonist 13
CC(=O)N1CCN(c2ccc(NC(=O)c3ccccc3Br)cc2Cl)CC1	none (no result: S1P1 ag pot)
COc1ccc(N2CCN(S(=O)(=O)c3cccs3)CC2)cc1	HTR1A agonist 26 (no result: S1P1 ag pot)
Clc1ccc(OCCN2CCN(c3ncnc4sccc34)CC2)cc1	S1P1 ag pot 115
CCSc1ccccc1C(=O)Nc1cc(C)on1	HTR1E agonist 14 (no result: S1P1 ag pot)
CCOC(=O)CSC1=C(C#N)C(C)C2=C(CCCC2=O)N1 (configuration not stated)	none
C=CCOC(=O)C1=C(C)Nc2nc3ccccc3n2C1c1ccncc1 (configuration not stated)	none
COc1ccc(CCC(=O)N2CCc3ccccc32)cc1	none
C=CCn1c(SCC(=O)Nc2sccc2C(N)=O)nc2sc(C)c(C)c2c1=O	HTR1E antagonist 33
COc1ccc(S(=O)(=O)Nc2c(C)ccc3nsnc23)cc1OC	none
CCNc1nc(NC(C)C)nc(N(C#N)CCOc2ccc(Cl)cc2Cl)n1	none
O=C(O)CCCC(=O)Nc1nc(-c2ccccc2)cs1	HTR1E agonist 26
COc1ccc2c(c1)c1nnc(SC)nc1n2C	HTR1E agonist 17
Cc1cccc(-n2c(SCC(=O)Nc3nonc3C)nnc2-c2ccoc2C)c1	HTR1A agonist 34
CN1CCN2c3ccccc3Cc3ccccc3C2C1 (configuration not stated)	HTR1E agonist 86 (no result: 5-HT1A blocker)
Cc1ccc(N2C(=O)c3ccc(C(=O)N4CCN(c5ccccc5F)CC4)cc3C2=O)cc1	none
Cc1ccc(C(=O)CC2(O)C(=O)N(Cc3ccccc3Cl)c3ccccc32)o1 (configuration not stated)	HTR1E agonist 16
N#CCSc1nc2cc(C(=O)N3CCCC3)ccc2c(=O)n1Cc1ccccc1	none
CC1(C)CC(=O)c2cc(OCC(=O)NCCCN3CCN(c4ccc(F)cc4)CC3)ccc2O1	none
CC(=O)N1C=CN(C(C)=O)C(c2cn(C)c3ccccc23)C1c1cn(C)c2ccccc12 (configuration not stated)	S1P1 ag pot 69
CCOc1ccccc1NC(=O)c1ccccc1-c1nc(-c2ccccc2)no1	5-HT1A blocker 45.6
Cc1nn(-c2ccccc2)c2sc(C(=O)N3CCOCC3)cc12	HTR1E antagonist 36
O=C1c2ccccc2C(=O)N1c1ccc(S(=O)(=O)N2CCN(c3ccccc3)CC2)cc1	none
C=CCc1ccccc1OCC(O)Cn1ccnc1C (configuration not stated)	none
CC1CC(N(C(=O)c2ccco2)c2ccccc2)c2ccccc2N1 (configuration not stated)	HTR1E agonist 16.2
COc1cccc(C2C=C(c3cccs3)Nc3ncnn32)c1OC (configuration not stated)	HTR1E antagonist 30
Cn1c(COc2ccccc2)nnc1SCCC(=O)Nc1ccccc1	none
CC(=O)Nc1sc(C)c(C)c1C(=O)OC1CCOC1=O (configuration not stated)	none
O=C(COC(=O)C1COc2ccccc2O1)Nc1ccc2c(c1)CCC2 (configuration not stated)	none
CC(=O)Oc1ccc(N2C(=O)C3C(C2=O)C2(C)C=CC3(C)O2)cc1 (configuration not stated)	S1P1 ag pot 135, HTR1E antagonist 64, 5-HT1A blocker 85
CCOC(=O)N1CCC(NC(=O)CC(NS(=O)(=O)c2ccc(Cl)cc2)c2ccco2)CC1 (configuration not stated)	HTR1A agonist 29
CC(C)Cn1c(N)c(C(=O)COC(=O)c2ccc3c(c2)OCCO3)c(=O)n(C)c1=O	none
O=C(NC1CCCC1)C(c1cccs1)N(CC1CCCO1)C(=O)Cc1cccs1 (configuration not stated)	5-HT1A blocker 44
COc1ccc(-c2nnc(-c3cccs3)o2)cc1OC	none
COc1ccc(NC(=O)CSc2nc3c(c(=O)n2-c2ccc(C)cc2)SCC3)c(OC)c1	none (no result: S1P3 ag, S1P1 ag pot)
COc1ccccc1C(=O)NC(=Nc1nc2ccccc2o1)NC(=O)c1ccccc1OC	HTR1E antagonist 41 (no result: 5-HT1A blocker)
COc1ccccc1N1CCN(CC(O)c2ccc3cc[nH]c3c2)CC1 (configuration not stated)	5-HT1A blocker 87.2
CC(C)c1nc2sc3c(NCc4ccco4)ncnc3c2c2c1COC(C)(C)C2	HTR1E antagonist 56 (no result: S1P3 ag, S1P1 ag pot)
O=C(CCNC(=O)Cn1ccc2ccccc2c1=O)NCCN1CCc2ccccc2C1	none
Cc1oc(-c2cccc(Cl)c2)nc1CN1CCCC(C(=O)NCCCN2CCOCC2)C1 (configuration not stated)	HTR1A agonist 30
CCN1C(=O)c2cccc3c(NS(=O)(=O)c4ccc(NC(C)=O)cc4)ccc1c23	none
OCCNc1nc(N2CCN(Cc3ccccc3)CC2)nc2ccccc12	none
c1ccc(N2CCN(Cc3cn4cccnc4n3)CC2)cc1	HTR1E agonist 59
COc1ccc(N2CCN(c3oc(COc4ccc(Cl)cc4Cl)nc3C#N)CC2)cc1	5-HT1A blocker 59
CCn1ncc(C2=NOC(C(=O)NCc3ccccc3)C2)c1C (configuration not stated)	HTR1E antagonist 37
Cc1ccc(C(=O)N2CCCC(c3nc4c(nnn4Cc4ccccc4)c(=O)[nH]3)C2)cc1 (configuration not stated)	HTR1A agonist 21
COc1cccc(C2=CC(c3ccccc3)n3nnnc3N2)c1 (configuration not stated)	none (no result: 5-HT1A blocker)
CS(=O)(=O)NCc1nnc(SCC(=O)NC2CCCCC2)n1-c1ccc(F)cc1	none
Cc1ccc(C(=O)C2CCN(CC(=O)Nc3ccc(N(C)C)cc3)CC2)cc1	HTR1E agonist 12
O=C(Nc1ccc2c(c1)OCO2)OCc1ccccc1	none (no result: S1P1 ag pot)
CCN(CC)C(=O)Sc1cccc2cccnc12	none
Cc1cccc2cc3c(NC(=O)c4ccccn4)nn(C)c3nc12	S1P3 ag 5.3
CC1(C)CC(=O)C(C=NCCN2CCN(CCc3ccccc3)CC2)=C(O)C1	none (no result: 5-HT1A blocker)
CCC(C)(C)n1nnnc1C(c1ccc2ncccc2c1)N1CCN2CCCC2C1 (configuration not stated)	none
CN=C(NC#N)SCC(=O)c1ccc(Cl)cc1Cl	S1P1 ag pot 82
O=C1CN(C(=O)OCc2ccccc2)c2ccccc2N1	HTR1E antagonist 48 (no result: S1P3 ag, S1P1 ag pot)
Fc1ccc(CNc2ncnc3c2cnn3-c2ccccc2)cc1	none
